pIC50: −log10 of the molar value. Activity calls are given as the source filed them. No cut-off for these calls is given here.
How the values were obtained:
[1] = Antitumor activity against human GTL16 cells overexpressing c-Met xenografted in CD-1 nude mouse assessed as tumor growth inhibition at 5 mg/kg, ip administered as q4d/week for 2 weeks starting 3 days after tumor injection measured on day 5 post last dose relative to vehicle-treated control; format: functional; conditions: GTL 16, ip, route intraperitoneal, read-out: TGI
In short: (§1)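 Female athymic nude mice, 5-6 weeks old, inoculated s.c. in right flank with 5 × 10^6 exponentially growing tumor cells. Intraperitoneal dosing in 10 mL/kg, starting 3 days post-implant. Tumor volume = d²·D/2 from calipered shortest and longest diameters, measured biweekly. TVI% = 100 − (mean TV treated/mean TV control × 100), scored 5 days after last dose. Mann-Whitney test vs vehicle group; 8 mice per group.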

[2] = system: Mus musculus; test: (§2) In vivo inhibition of HSP90 in human A431 cells overexpressing EGFR xenografted in CD-1 nude mouse assessed as downregulation of EGFR protein expression at 8 mg/kg, ip administered as q4d/week for 2 weeks starting 3 days after tumor injection measured at 2 hrs post last dose by Western blot analysis; format: functional, organism-based; design: dose 8 mg/kg; conditions: A-431
In short: (§3)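 Nude-mouse s.c. xenografts given i.p. compound from day 3. Tumors excised 2 h (A431) or 6 h (GTL-16) after last dose and homogenized in tissue protein extraction reagent with 10 µg/ml protease inhibitor cocktail. Whole lysates analysed by Western blot with actin as loading control; two tumor samples per group shown.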

[3] = biological target: Heat shock protein HSP 90-beta (Homo sapiens) (UniProt P08238); test: Inhibition of HSP90 in human A431 cells overexpressing EGFR assessed as downregulation of EGFR protein expression after 24 hrs by Western blot analysis; format: cell-based; conditions: A-431
In short: (§4)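 A431 cells treated 24 h after seeding for 24 h over a concentration range; 17-DMAG 0.2 µM as reference. Cells lysed in RIPA buffer with protease and phosphatase inhibitors, protein measured by Bradford. Equal protein run on SDS-PAGE and blotted to nitrocellulose, then probed for EGFR, Cdk4, Akt, Hsp70 and actin. ECL detection; densitometry normalized to β-actin. Run at least twice.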

[4] = biological target: Heat shock protein HSP 90-alpha (Homo sapiens, UniProt P07900); test: Displacement of GM-FITC from full-length recombinant human Hsp90-alpha after 4 hrs by fluorescence polarization assay
[5] = system: Mus musculus; test: Toxicity in CD-1 nude mouse xenografted with human A431 cells overexpressing EGFR assessed as mortality at 8 mg/kg, ip administered as q4d/week for 2 weeks starting 3 days after tumor injection measured on day 5 post last dose relative to vehicle-treated control; format: organism-based, A-431; design: dose 8 mg/kg, route intraperitoneal; conditions: in vivo
In short: (§5)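 S.c. right-flank xenografts, 5 × 10^6 cells, in female athymic nude mice 5-6 weeks old. Intraperitoneal dosing in 10 mL/kg from day 3 post-implant. Lethal toxicity counted as deaths in treated mice occurring before the first control mouse died, reported as dead/treated (8 per group). Body weight loss was also tracked from the first treatment day.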

[6] = system: Mus musculus; test: as §2, with “human GTL16” for “human A431”, “overexpressing c-Met” for “overexpressing EGFR”, “of AKT” for “of EGFR”, “at 6” for “at 2”; format: functional, organism-based; design: dose 8 mg/kg; in short: as §3
[7] = biological target: Heat shock protein HSP 90-beta (Homo sapiens) (UniProt P08238); test: Inhibition of HSP90 in human A431 cells overexpressing EGFR assessed as induction of HSP70 protein expression after 24 hrs by Western blot analysis; format: cell-based; conditions: A-431; in short: as §4
[8] = system: Mus musculus; test: In vivo inhibition of HSP90 in human A431 cells overexpressing EGFR xenografted in CD-1 nude mouse assessed as downregulation of AKT protein expression at 8 mg/kg, ip administered as q4d/week for 2 weeks starting 3 days after tumor injection measured at 2 hrs post last dose by Western blot analysis; format: functional, organism-based; design: dose 8 mg/kg; conditions: A-431; in short: as §3
[9] = system: Mus musculus; test: Toxicity in CD-1 nude mouse xenografted with human A431 cells overexpressing EGFR assessed as body weight loss at 8 mg/kg, ip administered as q4d/week for 2 weeks starting 3 days after tumor injection measured on day 5 post last dose relative to vehicle-treated control; format: organism-based, A-431; design: dose 8 mg/kg, route intraperitoneal; conditions: in vivo
In short: (§6)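 Female athymic nude mice carrying s.c. xenografts, dosed i.p. (mg/10 mL/kg per administration) starting 3 days after tumor injection. BWL% = 100 − (mean BW day x/mean BW day 1 × 100), day 1 being the first treatment day. Maximum BWL% recorded. Lethal toxicity counted as deaths before the first control death.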

[10] = system: Mus musculus; test: Toxicity in CD-1 nude mouse xenografted with human GTL16 cells overexpressing c-Met assessed as mortality at 5 mg/kg, ip administered as q4d/week for 2 weeks starting 3 days after tumor injection measured on day 5 post last dose relative to vehicle-treated control; format: organism-based; design: dose 5 mg/kg, route intraperitoneal; conditions: in vivo; in short: as §5
[11] = system: Mus musculus; test: (§7) In vivo inhibition of HSP90 in human A431 cells overexpressing EGFR xenografted in CD-1 nude mouse assessed as downregulation of CDK4 protein expression at 8 mg/kg, ip administered as q4d/week for 2 weeks starting 3 days after tumor injection measured at 2 hrs post last dose by Western blot analysis; format: functional, organism-based; design: dose 8 mg/kg; conditions: A-431; in short: as §3
[12] = system: Mus musculus; test: Toxicity in CD-1 nude mouse xenografted with human GTL16 cells overexpressing c-Met assessed as body weight loss at 5 mg/kg, ip administered as q4d/week for 2 weeks starting 3 days after tumor injection measured on day 5 post last dose relative to vehicle-treated control; format: organism-based; design: dose 5 mg/kg, route intraperitoneal; conditions: in vivo; in short: as §6
[13] = system: NCI-H460; test: Cytotoxicity against human NCI-H460 cells assessed as growth inhibition after 72 hrs by SRB assay; format: functional, cell-based; conditions: NCI-H460, 72 h
In short: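 NCI-H460 cells grown in RPMI-1640 with 10% heat-inactivated FBS, seeded at about 10% confluence and allowed 24 h recovery. Exposed to graded drug concentrations or solvent for 72 h. Surviving fraction measured by sulforhodamine B. IC50 is the concentration giving a 50% drop in cell number vs vehicle, from dose-response curve fitting; mean of n=4 with SD.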

[14] = biological target: Heat shock protein HSP 90-beta (Homo sapiens) (UniProt P08238); test: Inhibition of HSP90 in human A431 cells overexpressing EGFR assessed as downregulation of AKT protein expression after 24 hrs by Western blot analysis; format: cell-based; conditions: A-431; in short: as §4
[15] = system: Mus musculus; test: as §7, with “human GTL16” for “human A431”, “overexpressing c-Met” for “overexpressing EGFR”, “at 6” for “at 2”; format: functional, organism-based; design: dose 8 mg/kg; in short: as §3
[16] = system: Mus musculus; test: as §2, with “human GTL16” for “human A431”, “overexpressing c-Met” for “overexpressing EGFR”, “of c-Met” for “of EGFR”, “at 6” for “at 2”; format: functional, organism-based; design: dose 8 mg/kg; in short: as §3
[17] = system: Mus musculus; test: In vivo inhibition of HSP90 in human A431 cells overexpressing EGFR xenografted in CD-1 nude mouse assessed as induction of HSP70 protein expression at 8 mg/kg, ip administered as q4d/week for 2 weeks starting 3 days after tumor injection measured at 2 hrs post last dose by Western blot analysis; format: functional, organism-based; design: dose 8 mg/kg; conditions: A-431; in short: as §3
[18] = system: A-431; test: Antitumor activity against human A431 cells overexpressing EGFR xenografted in CD-1 nude mouse assessed as tumor growth inhibition at 8 mg/kg, ip administered as q4d/week for 2 weeks starting 3 days after tumor injection measured on day 5 post last dose relative to vehicle-treated control; format: functional; conditions: A-431, ip, route intraperitoneal, read-out: TGI; in short: as §1
[19] = biological target: Heat shock protein HSP 90-beta (Homo sapiens) (UniProt P08238); test: Inhibition of HSP90 in human A431 cells overexpressing EGFR assessed as downregulation of CDK4 protein expression after 24 hrs by Western blot analysis; format: cell-based; conditions: A-431; in short: as §4
[20] = system: Mus musculus; test: In vivo inhibition of HSP90 in human GTL16 cells overexpressing c-Met xenografted in CD-1 nude mouse assessed as induction of HSP70 protein expression at 8 mg/kg, ip administered as q4d/week for 2 weeks starting 3 days after tumor injection measured at 6 hrs post last dose by Western blot analysis; format: functional, organism-based; design: dose 8 mg/kg; in short: as §3

Heat shock protein HSP 90-beta (Homo sapiens), sequence (P08238 whole entry): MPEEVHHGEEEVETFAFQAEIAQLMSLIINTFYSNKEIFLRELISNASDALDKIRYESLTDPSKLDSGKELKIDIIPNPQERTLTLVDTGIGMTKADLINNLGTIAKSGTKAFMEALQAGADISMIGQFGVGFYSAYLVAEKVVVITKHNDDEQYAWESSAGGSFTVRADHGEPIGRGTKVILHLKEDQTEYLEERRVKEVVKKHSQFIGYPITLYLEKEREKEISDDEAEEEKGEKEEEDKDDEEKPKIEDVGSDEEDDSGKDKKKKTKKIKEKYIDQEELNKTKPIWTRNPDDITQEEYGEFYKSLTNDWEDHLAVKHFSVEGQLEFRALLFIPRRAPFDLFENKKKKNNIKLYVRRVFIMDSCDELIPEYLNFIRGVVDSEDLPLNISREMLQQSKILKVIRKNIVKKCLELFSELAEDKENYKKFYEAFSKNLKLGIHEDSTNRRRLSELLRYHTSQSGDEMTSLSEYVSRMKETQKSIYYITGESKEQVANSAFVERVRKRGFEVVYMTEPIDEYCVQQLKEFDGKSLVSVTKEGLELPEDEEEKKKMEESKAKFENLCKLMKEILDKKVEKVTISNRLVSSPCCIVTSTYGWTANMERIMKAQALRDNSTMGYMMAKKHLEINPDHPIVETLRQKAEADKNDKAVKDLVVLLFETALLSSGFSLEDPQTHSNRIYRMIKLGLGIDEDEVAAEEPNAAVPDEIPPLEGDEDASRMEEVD

CCNC(=O)c1nnn(-c2cc(C(C)C)c(O)cc2O)c1-c1ccc(CN2CCCC(O)C2)cc1 (stereo not given)
inhibition in vivo at 5 mg/kg [1]: 42% | inhibition [2]: Active | inhibition [3]: Dose-dependent effect | pIC50 [4]: 7.64 | Activity [5]: Non-toxic | inhibition [6]: Active | inhibition [7]: Dose-dependent effect | inhibition [8]: Active | Imax [9]: 7% | Activity [10]: Non-toxic | inhibition [11]: Active | Imax [12]: 17% | pIC50 [13]: 7.21 | inhibition [14]: Dose-dependent effect | inhibition [15]: Active | inhibition [16]: Active | inhibition [17]: Active | inhibition in vivo at 8 mg/kg [18]: 45% | inhibition [19]: Dose-dependent effect | inhibition [20]: Active

— ChEMBL document CHEMBL3232837, “Synthesis and evaluation of new Hsp90 inhibitors based on a 1,4,5-trisubstituted 1,2,3-triazole scaffold” (J Med Chem, 2014)
